Data: ChEMBL document CHEMBL1250425, “New antimalarials with a triterpenic scaffold from Momordica balsamina” (Bioorg Med Chem, 2010)

Legend:
Plasmodium falciparum [1] = experiment: Antimalarial activity against chloroquine-resistant Plasmodium falciparum Dd2 infected in erythrocytes after 48 hrs by SYBR Green 1-based fluorescence assay; format: functional, organism-based; conditions: Dd2, 48 h
Outline: (§1)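 Parasites grown in fresh erythrocytes in RPMI 1640 with 25 mM HEPES, 6.8 mM hypoxanthine, 10% AlbuMAX II, 37 °C under 5% O2/3–5% CO2/N2. Compounds from DMSO stocks tested at 0.156–100 µg/mL in duplicate, with 1% parasitaemia ring stages at 2% haematocrit, 48 h at 37 °C. SYBR Green I lysis buffer added, 1 h dark at room temperature, fluorescence read at 485/535 nm, IC50 by nonlinear fit.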

Plasmodium falciparum [2] = experiment: Antimalarial activity against chloroquine-sensitive Plasmodium falciparum 3D7 infected in erythrocytes after 48 hrs by SYBR Green 1-based fluorescence assay; format: functional, organism-based; conditions: 3D7, 48 h; outline: as §1
MCF7 = experiment: Cytotoxicity against human MCF7 cells after 24 hrs by MTT assay; format: cell-based; conditions: MCF7, 24 h
Outline: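 MCF-7 grown in RPMI 1640 with 10% heat-inactivated horse serum, 2 mM L-glutamine, antibiotics; 5% CO2, 37 °C. 2 × 10^4 cells/well added to serially diluted compound, 24 h at 37 °C; MTT (5 mg/mL stock) 4 h, then 10% SDS overnight; OD 550 nm (ref 630 nm). Growth inhibition vs cell and medium controls; IC50 as mean ± SD of three experiments.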

[3] = Selectivity index, ratio of IC50 for human MCF7 cells to IC50 for chloroquine-sensitive Plasmodium falciparum 3D7; format: toxicity, cell-based; conditions: read-out: Selectivity Index
[4] = Selectivity index, ratio of IC50 for human MCF7 cells to IC50 for chloroquine-resistant Plasmodium falciparum Dd2; format: toxicity, cell-based; conditions: read-out: Selectivity Index

Row | SMILES | IC50 (Plasmodium falciparum [1]) | IC50 (Plasmodium falciparum [2]) | IC50 (MCF7) | selectivity ratio [3] | selectivity ratio [4]
1 | CO[C@H]1C=C2[C@@H](CC[C@H](O)C2(C)C)[C@]2(C)C[C@@H](O)[C@]3(C)[C@@H]([C@H](C)C/C=C/C(C)(C)O)CC[C@@]3(C)[C@H]12 | 28.3 µM | 17.7 µM | 55.4 µM | 3.1 | 2
2 | C[C@H](C/C=C/C(C)(C)O)[C@H]1CC[C@@]2(C)[C@@H]3[C@@H](O)C=C4[C@@H](CC[C@H](O)C4(C)C)[C@]3(C)CC[C@]12C | 50.1 µM | 30.6 µM |  | 1.5 | 0.9
3 | C[C@H](C/C=C/C(C)(C)O)[C@H]1CC[C@@]2(C)[C@@H]3[C@@H](O)C=C4[C@@H](CC[C@H](O)[C@]4(C)CO)[C@]3(C)CC[C@]12C [BALSAMINAGENIN A] | 27.3 µM | 19.1 µM | 65.1 µM | 3.4 | 2.4
4 | COC(C)(C)/C=C/C[C@@H](C)[C@H]1CC[C@@]2(C)[C@@H]3[C@@H](O)C=C4[C@@H](CC[C@H](O)[C@]4(C)CO)[C@]3(C)CC[C@]12C [BALSAMINAGENIN B] | 19.2 µM | 18.7 µM | 34 µM | 1.8 | 1.8
5 | C=C(C)[C@@H](O)[C@H](O)C[C@@H](C)[C@H]1CC[C@@]2(C)[C@@H]3[C@@H](O)C=C4[C@@H](CC[C@H](O)[C@]4(C)CO)[C@]3(C)CC[C@]12C [BALSAMINAPENTAOL A] | 33 µM | 14.6 µM |  | 3.2 | 1.4
6 | CC(C)=C[C@H](O)C[C@@H](C)[C@H]1CC[C@@]2(C)[C@@H]3[C@@H](O)C=C4[C@@H](CC[C@H](O)[C@]4(C)CO)[C@]3(C)CC[C@]12C [BALSAMINOL A] | 23.5 µM | 17.1 µM |  | 2.3 | 1.7
7 | CO[C@H]1C=C2[C@@H](CC[C@H](O)[C@]2(C)CO)[C@]2(C)CC[C@]3(C)[C@@H]([C@H](C)C[C@@H](O)C=C(C)C)CC[C@@]3(C)[C@H]12 [BALSAMINOL B] | 17.9 µM | 15.2 µM | 31 µM | 2 | 1.7
8 | CC(C)=CC(=O)C[C@@H](C)[C@H]1CC[C@@]2(C)[C@@H]3C(=O)C=C4[C@@H](CC[C@H](O)[C@]4(C)CO)[C@]3(C)CC[C@]12C [BALSAMINOL C] | 22.4 µM | 19.6 µM | 70.5 µM | 3.6 | 3.2
9 | CC(=O)C[C@@H](C)[C@H]1CC[C@@]2(C)[C@@H]3C(=O)C=C4[C@@H](CC[C@H](O)[C@]4(C)CO)[C@]3(C)CC[C@]12C [BALSAMINOL D] | 45.6 µM | 25.9 µM | > 133 µM | > 5.1 | > 2.9
10 | CC(C)=C[C@H](O)C[C@@H](C)[C@H]1CC[C@@]2(C)[C@@H]3C(=O)C=C4[C@@H](CC[C@H](O)C4(C)C)[C@]3(C)CC[C@]12C [BALSAMINOL E] | 19.6 µM | 20.4 µM | 44.2 µM | 2.2 | 2.3
11 | COC(C)(C)/C=C/C[C@@H](C)[C@H]1CC[C@@]2(C)[C@@H]3[C@@H](O[C@H]4O[C@@H](CO)[C@H](O)[C@H](O)[C@@H]4O)C=C4[C@@H](CC[C@H](O)C4(C)C)[C@]3(C)CC[C@]12C [BALSAMINOSIDE A] | 4 µM | 4.6 µM | 19 µM | 4.2 | 4.7
12 | C[C@H](C/C=C/C(C)(C)O)[C@H]1CC[C@@]2(C)[C@@H]3[C@@H](O)C=C4[C@@H](CC[C@H](O)C4(C)C)[C@]3(C)C[C@@H](O)[C@]12C [CUCURBALSAMINOL A] | 17.6 µM | 13.2 µM | > 133 µM | > 10.1 | > 7.6
13 | CC(C)=C[C@H](O)C[C@@H](C)[C@H]1CC[C@@]2(C)[C@@H]3C=C[C@@]45OC[C@]3(CC[C@]12C)[C@@H]4CC[C@H](O)C5(C)C [KARAVILAGENIN E] | 8.2 µM | 7.4 µM |  | 4.2 | 3.7
